APJ antagonist: antagonists of human apelin receptor APJ, primary screen, CHO-K1 cells, beta-arrestin complementation, luminescence. P35414. inhibition, % at 20 µM. 330,000 compounds, 0.32% hits;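 active = inhibition above about 40% at 20 µM, limit read from the data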;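 note: cells challenged with 10 nM apelin-13 agonist together with compound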
B2AR ag: beta2AR agonists driving receptor internalization, primary screen, cell-based, FAP fluorogen, flow cytometry | Beta-2 adrenergic receptor (Homo sapiens), P07550 | Am2.2-beta2AR cells | response, % (test concentration not listed) | 340,000 compounds, 0.43% hits | AID 504454, 2011;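 active = response above a set limit, near 3 SD of response in nonfluorescent compounds, cut at about 42% in these data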
CCR6 antagonist: CCR6 receptor antagonists, primary screen, cell-based, CHO-K1, luminescence, beta-arrestin, uHTS | C-C chemokine receptor type 6 (Homo sapiens), P51684 | CHO-K1 CCR6 PathHunter beta-arrestin, CCL20-stimulated | inhibition, % at 20 µM | 340,000 compounds, 0.49% hits | AID 493098, 2011;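 active = compounds whose inhibition of the agonist-driven luminescence signal at 20 µM reaches about 50%, limit read from the data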;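 note: cells stimulated with CCL20 at 14 nM final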
Target sequence (P51684 whole entry, looked up): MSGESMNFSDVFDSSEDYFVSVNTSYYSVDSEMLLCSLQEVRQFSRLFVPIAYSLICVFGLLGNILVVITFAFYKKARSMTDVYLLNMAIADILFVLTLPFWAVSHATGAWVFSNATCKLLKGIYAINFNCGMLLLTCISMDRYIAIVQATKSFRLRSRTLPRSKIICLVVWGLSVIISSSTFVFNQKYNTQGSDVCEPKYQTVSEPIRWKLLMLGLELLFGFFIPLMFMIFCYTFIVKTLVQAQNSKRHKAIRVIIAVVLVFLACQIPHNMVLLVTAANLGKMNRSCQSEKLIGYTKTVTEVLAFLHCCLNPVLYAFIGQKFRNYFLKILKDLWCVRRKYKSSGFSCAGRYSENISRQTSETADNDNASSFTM
CXCR6 inh: CXCR6 receptor inhibitors, primary screen, cell-based, beta-arrestin, luminescence, CHO-K1 PathHunter, 1536-well. C-X-C chemokine receptor type 6 (Homo sapiens), O00574. inhibition, % at 20 µM. 360,000 compounds, 0.36% hits; in the data active = inhibition above about 34%, passing the limit was not always enough;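 note: antagonist mode with CXCL16 agonist at 10 nM final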
Target sequence (O00574 whole entry, looked up): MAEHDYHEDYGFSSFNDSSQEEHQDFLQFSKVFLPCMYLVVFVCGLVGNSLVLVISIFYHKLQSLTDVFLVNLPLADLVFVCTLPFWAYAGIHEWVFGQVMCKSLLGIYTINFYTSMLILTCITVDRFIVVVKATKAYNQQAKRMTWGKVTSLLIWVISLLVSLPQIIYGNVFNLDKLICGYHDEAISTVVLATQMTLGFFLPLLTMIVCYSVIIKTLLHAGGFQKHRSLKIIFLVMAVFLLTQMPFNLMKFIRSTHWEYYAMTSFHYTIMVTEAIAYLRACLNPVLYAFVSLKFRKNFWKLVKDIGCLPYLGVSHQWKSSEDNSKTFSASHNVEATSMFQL
APJ ag: agonists of human apelin receptor APJ, primary screen, CHO-K1 cells, PathHunter beta-arrestin, luminescence; AID 2520, 2010; 330,000 compounds, 0.11% hits; P35414; activation, % at 20 µM; 0% DMSO wells, 100% apelin;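 active = activation more than six SD over the plate average, tested at 20 µM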
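Material: engineered CHO-K1 APJ arrestin reporter cells; amount: 1000 CHO-K1 reporter cells seeded per well; incubation: compound stimulation 90 min at 25 °C, detection 60 min; signal: luminescent beta-gal fragment complementation, chemiluminescent substrate; read-out basis: APJ agonist activity; controls: DMSO-only wells as negative, 10 nM Apelin-13 as positive control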
EBI2 block: EBI2 receptor antagonists, beta-arrestin recruitment, primary screen, cell-based, luminescence, 7a,25-OHC stimulation, uHTS. G-protein coupled receptor 183 (Homo sapiens), P32249. 7a,25-OHC stimulated. inhibition, % at 5 µM. 360,000 compounds, 0.81% hits. AID 651636, 2012; in the data active = inhibition above about 38%;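 note: enzyme fragment complementation signal reports receptor beta-arrestin coupling in cells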
EBI2 conf: EBI2 antagonist hit retest, beta-arrestin, confirmation, cell-based, single concentration, luminescence, 7a,25-OHC stimulation. shares compounds with EBI2 block. 7a,25-OHC antagonism. AID 651997, 2013. 2,400 compounds, 29% hits. inhibition, % at 5 µM;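 active = inhibition of at least 50%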
EBI2 ag: EBI2 agonist activity of antagonist hits, confirmation, counter-screen for EBI2 antagonist project, cell-based, single concentration, agonist mode, luminescence | shares compounds with EBI2 block | EBI2-expressing cells, 60 min; 0% vehicle, 100% 7α,25-dihydroxycholesterol control | activation, % at 5 µM | 2,400 tested, under 10 active | AID 652000, 2013;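 active = activation of at least 50%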
bGal counter: E. coli beta-galactosidase enzyme inhibition, confirmation, counter-screen for EBI2 antagonist project, biochemical, luminescence, single concentration | shares compounds with EBI2 block | purified beta-galactosidase, luminescent Galacton Star, 15 min | inhibition, % at 5 µM | 2,400 compounds, 1% hits | AID 652176, 2013;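 active = replicate-average signal at least 3 plate SD below neutral wells, shown as high inhibition, flagging enzyme-inhibiting false positives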;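 note: higher means stronger loss of beta-gal luminescence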
Numbers stand for hits; 0 = inactive; - = no result shown; ! = not confirmed by another sample. An excerpt weighted towards active compounds, which were near 1.8% of everything screened.

SMILES | APJ antagonist | B2AR ag | CCR6 antagonist | CXCR6 inh | APJ ag | EBI2 block | EBI2 conf | EBI2 ag | bGal counter
CCOc1ccc(OCC)c(NC(=O)CN(c2ccc(C)cc2)S(=O)(=O)c2c(C)noc2C)c1 | 0 | 0 | 0 | 0 | 0 | 72.5 | 0 | 0 | 0
Cc1ccc(OCCOC(=O)C2CCN(S(=O)(=O)c3ccc(C)c(C)c3)CC2)cc1 | 0 | 0 | 0 | 0 | 0 | 56.3 | 0 | 0 | 0
CCOC(=O)c1cc(C#N)c(SC(C)C(=O)NC2CCCCC2)nc1C (centres undefined) | 0 | 0 | 0 | 0 | 0 | 0 | - | - | -
COc1cccc(C(C#N)NCCCNC(C#N)c2cccc(OC)c2OC)c1OC (centres undefined) | - | 0 | 0 | 0 | - | 0 | - | - | -
Cc1ccc(NC(NC(=O)Cc2ccccc2)C(Cl)(Cl)Cl)cc1 (centres undefined) | - | 0 | 0 | 0 | - | 44.1 | 0 | 0 | 0
CCOc1ccc(S(=O)(=O)N2CCOCC2)cc1NC(=O)CN1C(=O)NC(CC)(c2ccccc2)C1=O (centres undefined) | 0 | 0 | 0 | 0 | 0 | 0 | - | - | -
O=C(COc1ccc(F)cc1)c1ccc2c(c1)CCCC2 | 0 | 0 | 0 | 0 | 0 | 47 | 0 | 0 | 0
O=C(Nc1ccccc1)N1CCCC(c2nc(-c3ccc(F)cc3)no2)C1 (centres undefined) | 0 | 0 | 0 | 0 | 0 | 0 | - | - | -
CC(=O)c1cccc(-c2ccnc3c2CC(C(=O)Nc2cccc(C(F)(F)F)c2)O3)c1 (centres undefined) | - | - | - | 0 | - | 0 | - | - | -
CN(CCOc1ccccc1)C(=O)C1CCC(=O)N(CCc2ccc(Cl)cc2)C1 (centres undefined) | 0 | 0 | 0 | 0 | 0 | 54 | 0 | 0 | 0
c1ccc2c(C(c3nnnn3-c3ccc4c(c3)OCCO4)N3CCCC3)ccnc2c1 (centres undefined) | - | - | - | 0 | - | 0 | - | - | -
CCN1CCN(C(=O)c2cc3cc(Cl)ccc3[nH]2)CC1 | 0 | 0 | 0 | 0 | 0 | 84 | 67 | 0 | 0
Cc1cc(OCC(=O)N(C)Cc2ccccc2)ccc1Br | 0 | 0 | 0 | 0 | 0 | 91 | 87 | 0 | 0
COc1cc(C(=O)NCC2CCCCC2)ccc1OCc1c(C)noc1C | 0 | 0 | 0 | 0 | 0 | 0 | - | - | -
CCCn1nc(NS(C)(=O)=O)c2cc3cccc(C)c3nc21 | 0 | 0 | 0 | 0 | 0 | 0 | - | - | -
Brc1ccc(-c2nnc3sc(CN4CCC5(CC4)OCCO5)cn23)cc1 | 0 | 0 | 0 | 0 | 0 | 55.8 | 0 | 0 | 0
C[C@@H]1CN([C@@H](C)CO)C(=O)c2cc(Br)cnc2O[C@H]1CN(C)C(=O)Nc1ccc2c(c1)OCO2 | - | - | - | 0 | - | 0 | - | - | -
CNC(=O)COC(=O)/C=C/c1cn(-c2ccccc2)nc1-c1ccc2c(c1)OCCO2 | 0 | 0 | 0 | 0 | 0 | 0 | - | - | -
O=C1NN=C(c2ccc(Cl)cc2)CC1c1cccc(Br)c1 (centres undefined) | 0 | 0 | 0 | 0 | 0 | 0 | - | - | -
COc1ccc(S(=O)(=O)N2CCC[C@H]2C(=O)N2CCC[C@H]2C(=O)NCc2ccc(F)cc2F)cc1C | - | - | - | 0 | - | 0 | - | - | -
CC1CC(C)CN(c2ccc([N+](=O)[O-])cc2-c2nn[nH]n2)C1 (centres undefined) | 0 | 0 | 0 | 0 | 0 | 74 | 51 | 0 | 0
Cc1cccc(C)c1-n1nnnc1C(c1cc2ccccc2o1)N1CCN(C/C=C/c2ccccc2)CC1 (centres undefined) | - | - | - | 0 | - | 0 | - | - | -
Cc1ccc(CNC(=O)C2CCN(S(=O)(=O)c3ccc4c(c3)CC(C)N4C(=O)C3CC3)CC2)cc1 (centres undefined) | 0 | 0 | 0 | 0 | 0 | 79.5 | 0 | 0 | 0
CC1CCCCN1C(=O)c1ccc(NC(=O)c2ccccc2Cl)cc1 (centres undefined) | 0 | 0 | 0 | 0 | 0 | 0 | - | - | -
O=C(C=Cc1ccccc1)N1CCCCC1 | - | 0 | 0 | 0 | - | 0 | - | - | -
SMILES | APJ antagonist | B2AR ag | CCR6 antagonist | CXCR6 inh | APJ ag | EBI2 block | EBI2 conf | EBI2 ag | bGal counter
Cn1cccc1CC(=O)N/N=C\c1ccccc1 | 0 | 0 | 0 | 0 | 0 | 44 | 0 | 0 | 0
COc1ccc(-n2c(Cc3cccn3C)nnc2SCC(=O)Nc2cccc(Cl)c2)cc1 | 0 | 0 | 0 | 0 | 0 | 47 | 0 | 0 | 0
CCC(C)[C@H]1CNC(=O)C(=O)N1CCc1cccc2ccccc12 (some centres undefined) | - | - | - | 0 | - | 0 | - | - | -
N#Cc1ccc(/C=N/NC(=S)Nc2ccc(S(=O)(=O)N3CCOCC3)cc2)cc1 | 0 | 0 | 0 | 0 | 0 | 54 | 0 | 0 | 0
CC(=O)Nc1ccc(C(=O)OCC(=O)c2ccc(C)c([N+](=O)[O-])c2)cc1 | 0 | 0 | 0 | 0 | 0 | 0 | - | - | -
CCn1c(=O)cc(C(=O)OC)sc1=Nc1ccc(F)c(F)c1 | 0 | 0 | 0 | 0 | 0 | 51 | 53 | 0 | 0
CCCCN(C=O)c1c(CC)nc2ccc(C(=O)NCc3ccc4c(c3)OCO4)cn12 | - | - | - | 0 | - | 0 | - | - | -
Cc1ccc2oc(=O)c3cnn(CC(=O)N4CCc5ccccc5C4)c3c2c1 | 0 | 0 | 0 | 0 | 0 | 46.8 | 0 | 0 | 0
COc1ccc(OCC(=O)Nc2ccc(S(=O)(=O)N3CCOCC3)cc2)cc1 | 0 | 0 | 0 | 0 | 0 | 0 | - | - | -
O=C(c1ccc(Br)cc1)N1CCC(C(=O)N2CCN(Cc3ccccc3)CC2)CC1 | 0 | 0 | 0 | 0 | 0 | 63 | 0 | 0 | 0
COc1ccc(-c2nnc(SCc3nnc(-c4ccccc4)o3)n2-c2ccccc2)cc1 | 0 | 0 | 0 | 0 | 0 | 0 | - | - | -
CCCCC[C@@H](C)N1C[C@@H](COCc2ccccc2)Oc2cc(N3CC[C@@H](O)C3)ccc2S1(=O)=O | - | - | - | 0 | - | 45 | 0 | 0 | 0
COC(=O)c1c(NC(=O)CN2C(=O)c3ccccc3C2=O)sc(Cc2ccc3c(c2)OCO3)c1C | 0 | 0 | 0 | 0 | 0 | 63 | 0 | 0 | 0
O=C(COC(=O)CNC(=O)c1ccccc1Cl)NC1CC1 | 0 | 0 | 0 | 0 | 0 | 0 | - | - | -
NS(=O)(=O)c1ccc(N/N=C/c2cn(-c3ccccc3)nc2-c2cccs2)cc1 | 0 | 0 | 0 | 0 | 0 | 41 | 0 | 0 | 0
COc1ccc(-n2c(SCC(=O)NNC(=O)c3ccc(C)cc3)nnc2-c2ccncc2)cc1 | 0 | 0 | 0 | 0 | 0 | 55 | 0 | 0 | 0
COCCn1c(C)cc(/C=C(\C#N)C(=O)OCC(=O)Nc2ccc(S(N)(=O)=O)cc2)c1C | 0 | 0 | 0 | 0 | 0 | 0 | - | - | -
CC(C)Cn1c(N2CCN(CC(=O)Nc3ccc(Cl)cc3)CC2)nc2ccccc21 | 0 | 0 | 0 | 0 | 0 | 74.3 | 0 | 0 | 0
